These results are taken from ChEMBL document CHEMBL5042534, “Fluconazole-COX Inhibitor Hybrids: A Dual-Acting Class of Antifungal Azoles” (2022).

The test system of assay [1] is Candida parapsilosis. As to the kind of experiment: Antifungal activity against Candida parapsilosis ATCC 22019 assessed as reduction in drug tolerance by measuring zone of inhibition at 25 ug incubated for 24 to 48 hrs by disk diffusion assay. It is filed as functional, organism-based. The following applies: dose 25.0 µg, time 24-48 hrs. In outline:
(§1)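 Plated onto casitone agar from 24 h, 30 °C YPAD-agar colonies suspended in PBS. Inoculum OD600 0.02 for C. albicans SN152, 0.025 for C. parapsilosis ATCC 22019 and C. tropicalis 660. Central 6-mm disk holding 25 µg drug. Plates incubated at 30 °C and imaged at 24 h (inhibition zone) and 48 h (tolerant colonies within the zone).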
A general note: A growth-free zone around the sample is the usual read-out of agar diffusion tests.

Assay [2] concerns Candida parapsilosis. As to the kind of experiment: Antifungal activity against Candida parapsilosis ATCC 22019 assessed as fungal growth inhibition incubated for 24 hrs by CLSI based broth double-dilution assay. It is filed as functional. The settings on record: Lodderomyces parapsilosis. The essentials:
(§2)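 CLSI M27-A3 broth microdilution with modifications in YPAD. Cells from 24 h, 30 °C YPAD-agar colonies brought to 1×10^-3 OD600 in PBS, then diluted 1:100. Twofold dilutions from 64 to 0.003 µg/mL. After 24 h at 30 °C, MIC80 taken as the lowest concentration giving ≥80% OD600 reduction versus no-drug wells. Triplicate wells, two independent experiments.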

The subject of the next assay is Candida tropicalis. As to the kind of experiment: Antifungal activity against Candida tropicalis 660 assessed as reduction in drug tolerance by measuring zone of inhibition at 25 ug incubated for 24 to 48 hrs by disk diffusion assay. It is filed as functional, organism-based. The following applies: dose 25.0 µg, time 24-48 hrs. The essentials:
as §1

Assay [3] relates to Candida albicans. As to the kind of experiment: Antifungal activity against Candida albicans SN152 assessed as reduction in drug tolerance by measuring zone of inhibition at 25 ug incubated for 24 to 48 hrs by disk diffusion assay. The following applies: dose 25.0 µg, time 24-48 hrs. In kind it is functional, organism-based. In outline: as §1
For assay [4], the system named is Candida albicans. As to the kind of experiment: Antifungal activity against Candida albicans SN152 harbouring erg3delta delta/erg11delta delta assessed as […] fungal growth inhibition at 64 ug/mL measured every 40 mins for 48 hrs by double dilution method. In kind it is functional, organism-based. The settings on record: dose 64.0 µg/ml. In outline:
(§3)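 erg3ΔΔ/erg11ΔΔ C. albicans taken from 24 h, 30 °C YPAD-agar colonies, brought to 1×10^-3 OD600 in PBS, then diluted 1:100 in YPAD. Serial twofold drug dilutions from 64 to 1 µg/mL in YPAD. OD600 read every 40 min over 48 h at 30 °C against no-drug and medium-blank controls. Triplicate wells, two independent experiments.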

For assay [5], the system named is Candida albicans. As to the kind of experiment: Antifungal activity against Candida albicans SN152 assessed as fungal growth inhibition incubated for 24 hrs by CLSI based broth double-dilution assay. In kind it is functional. The essentials:
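Broth double-dilution per CLSI M27-A3 (minor modifications); colonies from YPAD agar (24 h, 30 °C) suspended in PBS to 1 × 10^-3 OD600 then diluted 1:100 into YPAD; serial twofold dilutions 64–0.003 μg/mL in YPAD; 24 h at 30 °C; OD600 read; MIC80 = lowest concentration reducing OD600 ≥80% versus no-drug wells; triplicate, two independent experiments.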

Assay [6] concerns Candida albicans. As to the kind of experiment: Antifungal activity against Candida albicans SN152 harbouring erg3delta delta/erg11delta delta assessed as fungal growth inhibition incubated for 24 hrs by CLSI based broth double-dilution assay. In kind it is functional. The essentials: as §2
The subject of assay [7] is Candida albicans. As to the kind of experiment: Antifungal activity against Candida albicans SN152 harbouring erg3delta delta/erg11delta delta assessed as […] fungal growth inhibition measured every 40 mins for 48 hrs by double dilution method. In kind it is functional, organism-based. The following applies: dose 1-64 µg/ml. The essentials:
as §3

Assay [8] deals with Candida albicans. As to the kind of experiment: Antifungal activity against Candida albicans SN152 harbouring erg3delta delta/erg11delta delta assessed as […] fungal growth inhibition at 1 to 64 ug/mL measured every 40 mins for 48 hrs by double dilution method. It is filed as functional, organism-based. The following applies: dose 1-64 µg/ml. The essentials:
as §3

In brackets after ≈: the same amount, converted by molar mass. Activity calls are given as the source filed them. The rule behind the calls is not given here.

Usually MIC80 stands for the lowest concentration that inhibits either 80% of growth or 80% of the strains tested, depending on the study. With `C[C@@H](c1ncncc1F)[C@](O)(Cn1cncn1)c1ccc(F)cc1F` [VORICONAZOLE], the result in the assay with Candida parapsilosis [1] and in the assay on Candida albicans [3] was inactive. Moreover, the MIC80 with Candida parapsilosis [2] was 0.015 µg/mL (≈ 0.0429 µM). Moreover, the result in the assay with Candida tropicalis and with Candida albicans [4] was Active.

Regarding `C[C@H](C(=O)NC[C@](O)(Cn1cncn1)c1ccc(F)cc1F)c1ccc(-c2ccccc2)c(F)c1`, the result with Candida parapsilosis [1], in the assay with Candida tropicalis and with Candida albicans [3] was Active. In addition, the figures for the MIC80 in the assay with Candida albicans [5], in the assay on Candida parapsilosis [2] and in the assay with Candida albicans [6] were 0.007 µg/mL (≈ 0.0146 µM), 0.5 µg/mL (≈ 1.04 µM) and 64 µg/mL (≈ 133 µM), respectively. Also, the Activity result in the assay on Candida albicans [7] was “Dose-Dependent Effect”.

For `OC(Cn1cncn1)(Cn1cncn1)c1ccc(F)cc1F`, the result in the assay on Candida parapsilosis [1], in the assay with Candida albicans [8] and with Candida albicans [3] was inactive. For the same compound, the result in the assay with Candida tropicalis was Active.

With `CC(C(=O)O)c1ccc(-c2ccccc2)c(F)c1` (centres undefined), the Activity result in the assay on Candida albicans [7] is “Dose-Dependent Effect”.

As for `CC(C)Cc1ccc([C@H](C)C(=O)NC[C@](O)(Cn2cncn2)c2ccc(F)cc2F)cc1`, the outcome with Candida parapsilosis [1], with Candida tropicalis and with Candida albicans [3] was Active. The MIC80 amounted to 0.003 µg/mL (≈ 0.00678 µM) with Candida albicans [5] and 64 µg/mL (≈ 145 µM) in the assay with Candida albicans [6]. Also, the Activity entry in the assay on Candida albicans [7] was “Dose-Dependent Effect”.

As for `CC(C)Cc1ccc(C(C)C(=O)O)cc1` (centres undefined), in the assay with Candida albicans [7], the Activity entry was “Dose-Dependent Effect”.
